Measurements: ChEMBL document CHEMBL4043178, “Synthesis and evaluation of analogs of 5'-(((Z)-4-amino-2-butenyl)methylamino)-5'-deoxyadenosine (MDL 73811, or AbeAdo) - An inhibitor of S-adenosylmethionine decarboxylase with antitrypanosomal activity” (Bioorg Med Chem, 2017)

Assays:
Trypanosoma brucei [1] = assay: Antitrypanosomal activity against Trypanosoma brucei Lister 427 bloodstream forms assessed as inhibition of parasite growth at 25 uM incubated for 48 hrs by ATP-bioluminescence cell viability assay; format: functional; details: Lister 427, 48 h, read-out: GI
Summary of the method: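 Bloodstream-form Lister 427 cells grown in HMI-19, seeded at 3000 cells/mL; compound added as 100-fold intermediate dilution, final DMSO 0.1%. After 48 h culture, viability read by CellTiter-Glo ATP-bioluminescence. Tested 0.0038–25 µM in 3-fold steps, triplicate; no-cell and DMSO-only controls (0% and 100% viability) per plate; value is percent inhibition at 25 µM.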

[2] = Inhibition of Trypanosoma brucei AdoMetDC pre-incubated for 30 mins before AdoMet substrate addition by RapidFire-mass spectrometry
Liver [3] = assay: (§1) Half life in human pooled liver microsomes at 1 uM in presence of NADPH by LC/MS/MS method; format: ADME, microsome; details: microsomes, 1 µM
[4] = Inhibition of Trypanosoma brucei AdoMetDC without pre-incubation for 30 mins before AdoMet substrate addition by RapidFire-mass spectrometry
Liver [5] = assay: (§2) Half life in mouse pooled liver microsomes at 1 uM in presence of NADPH by LC/MS/MS method; format: ADME, microsome; details: microsomes, 1 µM
Trypanosoma brucei [6] = assay: Antitrypanosomal activity against Trypanosoma brucei Lister 427 bloodstream forms assessed as inhibition of parasite growth incubated for 48 hrs by ATP-bioluminescence cell viability assay; format: functional; details: Lister 427, 48 h
[7] = as §1; format: ADME, microsome; details: pooled liver microsomes
[8] = as §2; format: ADME, microsome; details: pooled liver microsomes
MDCK-MDR1 = assay: Apparent permeability in MDCK2-MDR1 cells at 3 uM incubated for 1 hr in absence of P-glycoprotein inhibitor GF120918 by LC/MS/MS method; format: ADME, cell-based, Canis lupus familiaris; details: dog, mdck-mdr1, 1 h
Trypanosoma brucei [9] = assay: Inhibition of Trypanosoma brucei AdoMetDC at 50 uM without pre-incubation for 30 mins before AdoMet substrate addition by RapidFire-mass spectrometry
Summary of the method: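 Inhibition without pre-incubation: substrate solution (80 µM AdoMet) added to compound before the enzyme solution (50 nM purified T. brucei AdoMetDC/prozyme); buffer Hepes pH 7.7 with 5 mM putrescine. Reaction ran 20 min, stopped with 1 M HCl, then analysed by RapidFire-MS.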

Trypanosoma brucei [10] = assay: Inhibition of Trypanosoma brucei AdoMetDC at 50 uM pre-incubated for 30 mins before AdoMet substrate addition by RapidFire-mass spectrometry
Summary of the method: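 Purified T. brucei AdoMetDC/prozyme complex, 50 nM in the enzyme solution, pre-incubated 30 min with compound in DMSO before adding the substrate solution (80 µM AdoMet); Hepes pH 7.7, NaCl, 5 mM putrescine. Reaction 20 min, quenched with 1 M HCl; substrate and product quantified by RapidFire-MS.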

[11] = Inhibition of His-tagged Trypanosoma brucei AdoMetDC expressed in Escherichia coli pre-incubated for 30 mins before AdoMet substrate addition
[12] = test system: Trypanosoma brucei brucei; assay: Antitrypanosomal activity against Trypanosoma brucei brucei; format: functional

| Structure (SMILES) | inhibition of growth at 25 µM (Trypanosoma brucei [1]) [%] | IC50 [2] [µM] | t1/2 (Liver [3]) [h] | IC50 [4] [µM] | t1/2 (Liver [5]) [h] | EC50 (Trypanosoma brucei [6]) [µM] | half-life at 1 µM [7] [min] | half-life at 1 µM [8] [min] | Papp (MDCK-MDR1) [×10⁻⁶ cm/s] | inhibition (Trypanosoma brucei [9]) [%] | inhibition (Trypanosoma brucei [10]) [%] | IC50 [11] [µM] | EC50 [12] [µM] |
| --- | --- | --- | --- | --- | --- | --- | --- | --- | --- | --- | --- | --- | --- |
| Cc1nc2c(N)ncnc2n1[C@@H]1O[C@H](CN(C)C/C=C\CNC(=O)OC(C)C)[C@@H](O)[C@H]1O | 35 | > 50 | > 1.5 | > 50 | > 1.5 |  |  |  |  |  |  |  |  |
| CC(=O)NC/C=C\CN(C)C[C@H]1O[C@@H](n2cnc3c(N)ncnc32)[C@H](OC(C)=O)[C@@H]1OC(C)=O |  | > 50 | > 1.5 | > 50 | 0.11 | > 25 |  |  |  |  |  |  |  |
| CC(C)Nc1ncnc2c1ncn2[C@@H]1O[C@H](CN(C)C/C=C\CN)[C@@H](O)[C@H]1O |  | 0.11 | > 1.5 | 7.1 | > 1.5 | 2.5 |  |  |  |  |  |  |  |
| CCC(=O)NC/C=C\CN(C)C[C@H]1O[C@@H](n2cnc3c(N)ncnc32)[C@H](O)[C@@H]1O |  | 25 | > 1.5 | 19 | > 1.5 | > 25 |  |  |  |  |  |  |  |
| CCCC(=O)NC/C=C\CN(C)C[C@H]1O[C@@H](n2cnc3c(N)ncnc32)[C@H](OC(C)=O)[C@@H]1OC(C)=O |  | > 50 | 0.85 | > 50 | 0.05 | > 25 |  |  |  |  |  |  |  |
| CC(=O)Oc1cc(C)cc(C)c1C(C)(C)CC(=O)NC/C=C\CN(C)C[C@H]1O[C@@H](n2cnc3c(N)ncnc32)[C@@H]2OC(C)(C)O[C@@H]21 | 44 | > 50 |  |  |  |  | ≤ 2.5 | ≤ 2.5 |  |  |  |  |  |
| Cc1nc2c(N)ncnc2n1[C@@H]1O[C@H](CN(C/C=C\CNC(=O)OC(C)(C)C)C2CC2)[C@H]2OC(C)(C)O[C@H]21 |  | 42 | < 0.0417 | > 50 | < 0.0417 | 3 |  |  | 31.2 |  |  |  |  |
| CCOc1ncnc2c1ncn2[C@@H]1O[C@H](CN(C)C/C=C\CN)[C@@H](O)[C@H]1O |  | 0.6 | > 1.5 |  | > 1.5 | 0.36 |  |  |  | 33 |  |  |  |
| Cc1nc2c(N)ncnc2n1[C@@H]1O[C@H](CN(C)C/C=C\CNC(=O)OCc2ccccc2)[C@@H](O)[C@H]1O |  |  | 0.4 |  | 0.217 | 2.6 |  |  |  | 17 | 39 |  |  |
| CN(C/C=C\CN)C[C@H]1O[C@@H](n2cnc3cncnc32)[C@@H]2OC(C)(C)O[C@@H]21 |  | > 50 | > 1.5 | > 50 | 0.983 | > 25 |  |  |  |  |  |  |  |
| CCC(=O)NC/C=C\CN(C)C[C@H]1O[C@@H](n2cnc3c(N)ncnc32)[C@H](OC(C)=O)[C@@H]1OC(C)=O |  | > 50 | 1.25 | > 50 | 0.0767 | > 25 |  |  |  |  |  |  |  |
| CC1(C)O[C@@H]2[C@H](O1)[C@@H](CN(C/C=C\CN)CCF)O[C@H]2n1cnc2c(N)ncnc21 |  | > 50 | > 1.5 | > 50 | > 1.5 | > 25 |  |  |  |  |  |  |  |
| Cc1nc2c(N)ncnc2n1[C@@H]1O[C@H](CN(C/C=C\CN)CCO)[C@H]2OC(C)(C)O[C@H]21 |  | > 50 | > 1.5 | > 50 | > 1.5 | > 25 |  |  |  |  |  |  |  |
| CCCC(=O)NC/C=C\CN(C)C[C@H]1O[C@@H](n2cnc3c(N)ncnc32)[C@H](O)[C@@H]1O |  | > 50 | > 1.5 | > 50 | > 1.5 | > 25 |  |  |  |  |  |  |  |
| CCOC(=O)NC/C=C\CN(C)C[C@H]1O[C@@H](n2c(C)nc3c(N)ncnc32)[C@H](O)[C@@H]1O |  |  | > 1.5 |  | > 1.5 |  |  |  |  | 40 | 40 |  |  |
| CN(C/C=C\CN)C[C@H]1O[C@@H](n2cnc3c(N)ncnc32)[C@H](O)[C@@H]1O |  | 0.041 | > 1.5 | 2.4 | > 1.5 | 0.01 |  |  |  |  |  | 0.041 | 0.01 |
| Cc1nc2c(N)ncnc2n1[C@@H]1O[C@H](CN(C/C=C\CN)C2CC2)[C@H]2OC(C)(C)O[C@H]21 |  | > 50 | > 1.5 | > 50 | > 1.5 | > 3 |  |  |  |  |  |  |  |
| Cc1nc2c(N)ncnc2n1[C@@H]1O[C@H](CN(C/C=C\CN)C2CC2)[C@@H](O)[C@H]1O |  | > 50 | > 1.5 | > 50 | > 1.5 | > 3 |  |  |  |  |  |  |  |
| CN(C/C=C\CN)C[C@H]1O[C@@H](n2cnc3c(N(C)C)ncnc32)[C@H](O)[C@@H]1O |  | 0.81 | > 1.5 |  | > 1.5 | 10 |  |  |  | 37 |  |  |  |
| CNc1ncnc2c1ncn2[C@@H]1O[C@H](CN(C)C/C=C\CN)[C@H]2OC(C)(C)O[C@H]21 | 37 | 12 | > 1.5 | > 50 | > 1.5 |  |  |  |  |  |  |  |  |
| Cc1nc2c(N)ncnc2n1[C@@H]1O[C@H](CN(C)C/C=C\CNC(=O)OC(C)(C)C)[C@H]2OC(C)(C)O[C@H]21 |  | > 50 | < 0.0417 | > 50 | < 0.0417 | > 25 |  |  | 5.1 |  |  |  |  |
| CNc1ncnc2c1ncn2[C@@H]1O[C@H](CN(C)C/C=C\CN)[C@@H](O)[C@H]1O |  | 0.17 | > 1.5 | 14 | > 1.5 | 0.37 |  |  |  |  |  |  |  |
| NC/C=C\CN(CCF)C[C@H]1O[C@@H](n2cnc3c(N)ncnc32)[C@H](O)[C@@H]1O |  |  | > 1.5 | > 50 | > 1.5 | > 25 |  |  |  |  | 36 |  |  |
| CCCCCCCCC(=O)Nc1ncnc2c1ncn2[C@@H]1O[C@H](CN(C)C/C=C\CN)[C@H]2OC(C)(C)O[C@H]21 |  | 0.85 | 0.162 | 48 | 0.1 | 0.16 |  |  | 1 |  |  |  |  |
| CN(C/C=C\CN)C[C@H]1O[C@@H](n2cnc3c(N)ncnc32)[C@@H]2OC(C)(C)O[C@@H]21 |  | 3 | > 1.5 |  | > 1.5 | 0.42 |  |  |  | 22 |  |  |  |
| Cc1nc2c(N)ncnc2n1[C@@H]1O[C@H](CN(C)C/C=C\CN)[C@@H](O)[C@H]1O |  | 0.021 | > 1.5 | 0.23 | > 1.5 | 0.0018 |  |  |  |  |  | 0.021 | 0.0018 |
| CC(=O)NC/C=C\CN(C)C[C@H]1O[C@@H](n2cnc3c(N)ncnc32)[C@H](O)[C@@H]1O |  | 18 | > 1.5 | 13 | > 1.5 | > 25 |  |  |  |  |  |  |  |
